In ChEMBL document CHEMBL4513216, “Probing the Open Global Health Chemical Diversity Library for Multistage-Active Starting Points for Next-Generation Antimalarials” (ACS Infect Dis, 2020):

Assay: Toxicity liver stage against HepG2, at 10uM
Format: cell-based
Set-up: test concentration 10 uM, cell line HepG2-A16-CD81EGFP
Conditions: human, HepG2-A16-CD81EGFP cells; read-out: INHIBITION
How it was run: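 Uninfected HepG2-A16-CD81EGFP cells, 3 × 10^3 per well, 1536-well, plated on prespotted compound at 10 μM final, parasite-free screening media added to match infected plates; puromycin 10 μM positive, DMSO 0.5% negative; run in parallel with 48 h PbLuc assay at 37 °C, 5% CO2; viability by CellTiter-Glo luminescence, normalized to controls.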

| Compound | cytotoxicity at 10 µM [%] |
| --- | --- |
| COCc1cc(CC2(NCc3ccccc3Cl)COC2)no1 | -9.09 |
| CC(C)(C)c1c[nH]c([C@@H]2COCCN2C2CCNCC2)n1 | 6.07 |
| O=C1CO[C@H]2CN(Cc3ccc4c(c3)OCO4)C[C@H]2N1 | 0.801 |
| COc1ccccc1CN1CC(OC)CN(C(=O)OCC(C)C)CC1=O (stereo unspecified) | -12 |
| COC1CCN(C(=O)NCC(N)=O)CC(=O)N(C)c2ccccc21 (stereo unspecified) | 4.79 |
| CN1C(=O)CCc2cc(NC(=O)C3CCCC3)ccc21 | -9.79 |
| O=C(NC1(c2nc(C3CC3)no2)CCCCC1)c1cccnc1O | -8.92 |
| O=C(NCc1cccs1)NCC(O)c1ccoc1 (stereo unspecified) | -11.9 |
| CC(C)COCC1CN(Cc2ccsc2)Cc2ncn(C)c21 (stereo unspecified) | 6.61 |
| O=c1cc2c(nn1CN1CCN(c3ccccc3)CC1)CCC2 | 7.13 |
| CC(C)CC1SCC(=O)Nc2c1cnn2C(C)C (stereo unspecified) | 1.11 |
| O=C(CSC1=NS(=O)(=O)c2cc(F)ccc2N1)Nc1cccc(Cl)c1 | 3.92 |
| Cc1cc(S(=O)(=O)N2CCC(S(C)(=O)=O)CC2)ccc1F | 6.25 |
| Cc1cc2nc(SCC(=O)N3CCCC3)n(-c3ccccc3)c(=O)c2[nH]1 | -6.34 |
| O=C1N(Cc2cccnc2)CCC12CCCNC2 (stereo unspecified) | 3.52 |
| CCOCCNS(=O)(=O)c1cc(C)c2nc(O)cc(C)c2c1 | -4.77 |
| O=C(c1cnccn1)N1CCCC(C2=Nc3ccccc3S(=O)(=O)N2)C1 (stereo unspecified) | -0.055 |
| Cc1cc2ncc(CN(C)C)c(C3CCN(C)CC3)n2n1 | -1.19 |
| CNc1cccc(CC2COCCN(C(=O)c3cncs3)C2)n1 (stereo unspecified) | 6.42 |
| O=C1CO[C@H]2CCN(C(=O)c3ccc4c(c3)CCCC4)CC[C@@H]2N1 | 0.905 |
| CCN(Cc1ccccc1O)CC1(C)Cc2c(N)nc(N)nc2O1 (stereo unspecified) | 2.15 |
| CN(c1ccccc1)c1ccc(CC2CCCN(CCO)C2)nn1 (stereo unspecified) | -9.3 |
| COc1ccc(-c2nccc(C3CCCN3C)n2)cc1 (stereo unspecified) | 9.97 |

| Compound | cytotoxicity at 10 µM [%] |
| --- | --- |
| Cc1cc(N(C)C)nc(C2(C)CCCN2C(=O)c2cnccn2)n1 (stereo unspecified) | -1.19 |
| CCOc1cccc(CNC(=O)C(C)(C)C#N)c1OC(F)F | -45.5 |
| CN1CCN(C2CCN(CC(O)c3ccccc3)CC2)C1=O (stereo unspecified) | 1.76 |
| CS(=O)(=O)NC(=O)c1ccn(-c2cccc(Br)c2)n1 | -3.64 |
| CCCOc1cc(CNC(=O)Nc2cccc(C(C)=O)c2)ccn1 | -1 |
| Oc1c(F)cc(CNc2cccc(-c3nnc[nH]3)c2)cc1F | -44.2 |
| CCN1CCN(C2CCN(C(C(N)=O)c3ccc(F)cc3)CC2)C1=O (stereo unspecified) | -20 |
| CCOc1ccccc1C(=O)N1CCn2c(nnc2C(F)(F)F)C1 | -2.99 |
| CC(=O)N1CCCN(S(=O)(=O)c2cc3ccccc3o2)CC1 | 18.8 |
| COc1ccc(-c2cnc(CN3CCCC3Cn3cncn3)o2)cc1 (stereo unspecified) | 3.41 |
| CCN(C(c1ccc(OC)cc1)c1cccnc1)S(C)(=O)=O (stereo unspecified) | 9.62 |
| O=C(NCC(O)c1ccc(Cl)c(F)c1)NC1CC=CC1 (stereo unspecified) | -2.41 |
| CN(Cc1cccc(C#N)c1)Cn1nc(C(C)(C)C)ccc1=O | -1.64 |
| Cc1ccc(Br)c(S(=O)(=O)NCc2cnn(C)c2)c1 | 6.95 |
| CN(CCc1nccs1)C(=O)C1(C#N)CCCCC1 | 2.91 |
| O=S(=O)(NCc1cccnc1OC1CCCC1)N1CCOCC1 | 1.46 |
| CC(C)c1nc(S(=O)(=O)N2CCSc3ccccc32)c[nH]1 | 2.7 |
| CSC1(CNC(=O)NC(C)c2ccc(F)cc2)CCOCC1 (stereo unspecified) | 6.88 |
| N#Cc1cccc(OCCN2CCNC(=O)C2c2cccs2)c1 (stereo unspecified) | 6.76 |
| Clc1ccc(Cc2nc(CNCCn3cccn3)cs2)cc1 | -1.86 |
| Cc1cc(=O)n2nc(Oc3ccc(Cl)c(C)c3)sc2n1 | -19 |
| Cc1cc2n(n1)CC(CNC1CCN(Cc3ccccc3C)CC1)CN2 (stereo unspecified) | 3.69 |
| NC(=O)CN1CCCN(C(=O)c2ccn(-c3cccc(F)c3)n2)CC1 | 14.3 |

| Compound | cytotoxicity at 10 µM [%] |
| --- | --- |
| O=C(Cc1ccccc1F)N1CCN(C(=O)c2ccoc2)CC1 | 1.16 |
| COc1cc(N2CCC3(CC2)CNC(=O)CO3)ncn1 | 2.57 |
| Cn1cc(C(=O)N2CCO[C@@H]3CN(C4CCC4)C[C@@H]3C2)cn1 | 8.55 |
| CCS(=O)(=O)N1CCN(C)c2ncccc2C1 | 2.88 |
| CC(=O)N1CCC2(CCN(C(=O)c3ccc(C)c(C(F)(F)F)c3)CC2)C1 | 3.73 |
| CCc1ncc(-c2nccn2-c2cccc(CC(=O)O)c2)cn1 | 10.2 |
| CN1CC2(CCCN(C(=O)Cc3cccc(O)c3)C2)OC1=O (stereo unspecified) | 4.61 |
| COC[C@@]12CC[C@@H](N3CCOCC3)C[C@H]1CCN(c1ccc(Cl)cn1)C2 | -5.14 |
| CCNc1ccnc(N2Cc3cnc(CC(C)C)nc3C2)n1 | 10.4 |
| CCSc1ccc(C(=O)N2CCC3(CC2)[C@H](O)C[C@@H]3O)s1 | 1.34 |
| CC(C)CC(O)C1CCN(C(=O)c2coc(CN3CCOCC3)c2)CC1 (stereo unspecified) | -7.27 |
| CS(=O)(=O)c1cnc(C2CCCC2)nc1C1CCCNC1 (stereo unspecified) | -6.35 |
| CSCC(=O)N1CCC(Oc2cccc(C)c2)CC1 | 1.98 |
| NC(=O)COc1ccc(CN2CC[C@@]3(O)CCCC[C@H]3C2)cc1Cl | -6.87 |
| CN(C)[C@@H]1C[C@@H](CO)N(C(=O)Nc2ccc(SC(F)(F)F)cc2)C1 | -0.187 |
| c1cc2c(cc1Cn1cc(C3CCCNC3)nn1)CCCO2 (stereo unspecified) | -5.24 |
| Cc1cc(NCCc2c(C)n[nH]c2C)nc(-c2cccnc2)n1 | -0.355 |
| COc1ccc(-n2nc(C(C)C)nc2COC(C)C)cc1 | 1.56 |
| COc1ccc(CNC2CCCc3nc(N(C)C)ncc32)c(OC)c1 (stereo unspecified) | 1.42 |
| c1ccc2c3c([nH]c2c1)CN(Cc1cc2n(n1)CCNC2)CC3 | 3.06 |
| CC1CCc2n[nH]c(C(=O)N3CCc4c(nc(N(C)C)[nH]c4=O)C3)c2C1 (stereo unspecified) | 21.4 |
| Cc1cc(NCCc2nnc(N)s2)nc(-c2cccnc2)n1 | -5.44 |
| CC(C)[C@@H](C)NC1CCN(c2ccc(-n3ccnc3)cc2)CC1 | 0.487 |

| Compound | cytotoxicity at 10 µM [%] |
| --- | --- |
| CCOCCn1c(=O)[nH]c2cc(C(=O)N(C)Cc3cc(C)[nH]n3)ccc21 | -0.673 |
| Cc1ccc(S(N)(=O)=O)cc1C(=O)N1CCc2c(ncnc2N(C)C)C1 | -2.71 |
| CCc1cc(N[C@H](C(N)=O)C(C)C)n2nc(C)c(C)c2n1 | 5.88 |
| CCCc1nc(C(=O)NC(COC)c2ccnn2C)cs1 (stereo unspecified) | -2.37 |
| Cn1ccnc1CN1CCC(c2nnc(Cn3cccn3)n2C)CC1 | 17.4 |
| CC(C)(NC(=O)C1CCN(C2CCCCC2)CC1)c1nnc(N)s1 | 6.17 |
| Cc1cncc(C(=O)N2CCCC(C(=O)CCc3ccccc3)C2)c1 (stereo unspecified) | -10.1 |
| COc1ccc(C(=O)N2CC[C@H](CO)[C@H](O)C2)c(C)c1 | -11.5 |
| CCCS(=O)(=O)NCC1CCOc2ccccc2C1 (stereo unspecified) | -6.92 |
| COc1ccc(Cl)cc1C(=O)N1CCOC2(CNCCOC2)C1 (stereo unspecified) | -9.73 |
| CN(C)[C@H]1CCCCN(C(=O)CCc2csc(N)n2)C1 | -7.59 |
| Cc1cccc(CN2CCN(Cc3ccccc3)CC(O)C2)n1 (stereo unspecified) | -8.42 |
| CC(c1cc(F)ccc1F)N(C)Cc1nc2c(cnn2C)c(=O)[nH]1 (stereo unspecified) | -7.8 |
| CC(=O)N1CCCN(C(=O)NCCNc2ccccn2)CC1 | -4.07 |
| c1ccc2oc(CN3CCCC(Cn4cncn4)C3)nc2c1 (stereo unspecified) | -7.3 |
| Cc1cnn(C2CCCN(C(=O)CCc3c(C)noc3C)C2)c1 (stereo unspecified) | -17.2 |
| CCS(=O)(=O)CCN1CCCC1c1noc(C)n1 (stereo unspecified) | -10.4 |
| CN1CCOC(CNCc2coc(-c3ccccc3Cl)n2)C1 (stereo unspecified) | -14.1 |
| O=C(NCc1cc[nH]n1)NCC(O)c1ccc(F)cc1 (stereo unspecified) | -12 |
| CN(C)c1cc(CNC(=O)c2ccc(Br)cc2F)ccn1 | -26 |
| Cc1nc(C)n(CC2CN(Cc3noc(C4CC4)n3)CCO2)n1 (stereo unspecified) | -8.15 |
| CCn1nc2c(cc1=O)CN(CCCN1CCCC1=O)CC2 | -13.9 |
| CN(Cc1nnc2n1CCC2)C(=O)c1ccc2c(c1)OCO2 | -18.2 |

| Compound | cytotoxicity at 10 µM [%] |
| --- | --- |
| Cc1cc(C)n(CCC(=O)N2CCCC(c3cc(C(N)=O)[nH]n3)C2)n1 (stereo unspecified) | -29.3 |
| Cc1occc1CNC(=O)NCCN(C)C1CCCC1 | -19.5 |
| CC(C(N)=O)S(=O)(=O)Cc1cc(Cl)c2c(c1)OCO2 (stereo unspecified) | -14.2 |
| COc1cc(C)nc(N2CCN(C(=O)c3ccc(Cl)o3)CC2)n1 | -3.22 |
| CN(Cc1cn2ccccc2n1)C1CCCN(c2cccnn2)C1 (stereo unspecified) | -9.78 |
| CN(C)c1ccc(C(=O)N2CCN(Cc3cscn3)CC2)cc1F | -11.7 |
| CCn1cc(-c2cncn2CCc2ccc3c(c2)OCCO3)cn1 | 18.7 |
| CC(=O)N1CCN(c2cncc(C3CCNCC3)n2)CC1 | 16.8 |
| CNC(=O)C1(N2CCC[C@H]2C(=O)NC2CC2)CCCCC1 | -1.69 |
| Cn1nccc1CN1CCOC(c2cccc(-c3cncnc3)n2)C1 (stereo unspecified) | 0.88 |
| CN1C(Cn2cccn2)C[C@@H]2CN(C(=O)c3cccc(C#N)c3)CC[C@@H]21 (stereo partly specified) | 3.1 |
| CCN(CC)Cc1cn2c(n1)CN(Cc1c(C)noc1C)CC2 | -0.0472 |
| Cc1cnccc1-c1cnn(CCNC(=O)c2cccnc2)c1C1CC1 | 4.34 |
| CCOC1COC2(CCN(c3cccc(C)n3)CC2)C1 (stereo unspecified) | -2.16 |
| CNc1cc(C2CCCNC2)nc(C)n1 (stereo unspecified) | 8.37 |
| Cc1oncc1C(=O)N1CC[C@H]2[C@H](C[C@@H](CN3CCCC3)N2C)C1 | 0.286 |
| OCCN1CCC(F)(F)C2(CCN(c3cnccn3)C2)C1 (stereo unspecified) | 8.24 |
| CCS(=O)(=O)N1C[C@@H](OCc2ccccn2)[C@@H]2OCCC[C@@H]21 | -2.31 |
| N#CC1Sc2nnc(-c3ccccc3Br)n2N=C1N (stereo unspecified) | -4.81 |
